Data as given in ChEMBL document CHEMBL1139359, “Novel chemotactic For-Met-Leu-Phe-OMe (fMLF-OMe) analogues based on met residue replacement by 4-amino-proline scaffold: synthesis and bioactivity” (2009).
Calls of active or inactive are those of the source. No cut-off for these calls is given here.

Experiments:
[1] = system: Neutrophil; assay: Induction of chemotactic activity in human neutrophil assessed as chemotactic index at 1 nM; assay type: functional
Procedure, shortened: (§1)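 Neutrophils from healthy donors were purified by dextran sedimentation, Ficoll-Paque centrifugation and hypotonic red-cell lysis, then held in KRPG pH 7.4. Peptide placed in lower well of a 48-well microchemotaxis chamber, diluted in KRPG with 1 mg/mL BSA, tested at 10^–13 to 10^–5 M. Migration into filter scored by leading-front method. C.I. = (test − buffer migration)/buffer migration. Mean of six experiments run in duplicate.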

[2] = system: Neutrophil; assay: Induction of lysozyme release in human neutrophil at 1 uM; assay type: functional
Procedure, shortened: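 Cells at 3×10^6/well, in triplicate wells, preincubated with 5 µg/mL cytochalasin B at 37 °C for 15 min, then peptide (final 10^–10–5·10^–5 M) for 15 min. Plates spun 400g for 5 min. Supernatant lysozyme measured nephelometrically as rate of Micrococcus lysodeikticus cell-wall lysis at 465 nm. Expressed as net % of total content released by 0.1% Triton X-100. Mean of five experiments in duplicate.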

[3] = system: Neutrophil; assay: Induction of superoxide anion radicals production in human neutrophil at 10 uM; assay type: functional
Procedure, shortened: (§2)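 Donor neutrophils (dextran/Ficoll/hypotonic lysis, KRPG pH 7.4) pretreated with 5 µg/mL cytochalasin B for 5 min. Peptide then added at 10^–10–5·10^–5 M at 37 °C in microplate reader. Cytochrome c reduction read as absorbance difference 550 vs 468 nm (absorptivity 18.5 mmol^–1 cm^–1). Expressed as net nmol O2− per 10^6 cells per 5 min, mean of six experiments in duplicate.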

[4] = system: Neutrophil; assay: Inhibition of fMLF-OMe-induced superoxide anion radicals production in human neutrophil; assay type: functional, cell-based
[5] = system: Neutrophil; assay: Inhibition of fMLF-OMe-induced chemotactic index in human neutrophil at 100 uM; assay type: functional; parameters: Activity: scale not given: the % may be the effect or the level left; conditions: for inhibition at 100 µM: Homo sapiens, Neutrophil
Procedure, shortened: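 Human neutrophils, chemotaxis toward 10 nM fMLF-OMe in microchemotaxis chamber, measured with increasing concentrations of test peptide. Inhibition scored on chemotactic index (test − buffer migration over buffer migration), with migration assessed by leading-front method.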

[6] = system: Neutrophil; assay: Induction of superoxide anion radicals production in human neutrophil at 1 uM; assay type: functional; procedure, shortened: as §2
[7] = system: Neutrophil; assay: Induction of chemotactic activity in human neutrophil at 0.1 nM; assay type: functional; procedure, shortened: as §1
[8] = system: Neutrophil; assay: Inhibition of fMLF-OMe-induced lysozyme release in human neutrophil assessed as lysis of Micrococcus lysodeikticus cell wall by nephelometry; assay type: functional, cell-based

Row | Structure (SMILES) | Activity [1] | Activity [2] [%] | Activity [3] [nmol] | Activity [4] | Activity [5] [%] | Activity [6] [nmol] | Activity [7] | Activity [8] | Activity ([3]; in the assay text read “1 uM” for “10 uM”) [nmol] | inhibition at 100 µM [5] [%]
1 | COC(=O)[C@H](Cc1ccccc1)NC(=O)[C@H](CC(C)C)NC(=O)[C@@H]1C[C@H](NC=O)CN1C(=O)OC(C)(C)C | 0.34 | 12 | 2 | inactive |  |  |  |  |  | 
2 | COC(=O)[C@H](Cc1ccccc1)NC(=O)[C@H](CC(C)C)NC(=O)[C@@H]1C[C@@H](NC=O)CN1C(=O)OC(C)(C)C | 0.4 | 13 | 1 | inactive | 73 |  |  |  |  | 
3 | COC(=O)[C@H](Cc1ccccc1)NC(=O)[C@H](CC(C)C)NC(=O)[C@H](CCSC)NC=O | 1.1 | 60 |  |  |  | 52 |  |  |  | 
4 | COC(=O)[C@H](Cc1ccccc1)NC(=O)[C@H](CC(C)C)NC(=O)[C@@H]1C[C@H](NC=O)CN1C=O |  | 24 |  |  |  |  | 0.7 | inactive | 4 | 
5 | COC(=O)[C@H](Cc1ccccc1)NC(=O)[C@H](CC(C)C)NC(=O)[C@@H]1C[C@@H](NC=O)CN1C=O |  | 15 |  |  |  | 5 | 0.75 | inactive |  | 
6 | COC(=O)[C@H](Cc1ccccc1)NC(=O)[C@H](CC(C)C)NC(=O)[C@@H]1C[C@@H](NC(=O)OC(C)(C)C)CN1C(=O)OC(C)(C)C |  | 18 | 2 |  |  |  | 0.45 | inactive |  | 60
7 | COC(=O)[C@H](Cc1ccccc1)NC(=O)[C@H](CC(C)C)NC(=O)[C@@H]1C[C@H](NC(=O)OC(C)(C)C)CN1C(=O)OC(C)(C)C | 0.4 | 12 | 14.6 |  |  |  |  | inactive |  | 60
